Legend:
[1] = system: phosphorylated TAK1 (S412); experiment: pTAK1; format: cell-based, murine; conditions: MPC-11 cells, 0.1 or 0.5 μM, 48 h, western blot
In short: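 MPC-11 cells were seeded at 0.5–1 × 10^6, left 24 h, then treated with test compound at 0.1 or 0.5 μM or DMSO for 48 h. Cells were lysed in RIPA (pH 7.4) with protease inhibitors and 1 mM PMSF, and protein was measured by BCA. Lysates were run on 10% SDS-PAGE and blotted to PVDF. Blots were probed overnight at 4 °C for pTAK1, TAK1 and β-actin, then with HRP secondaries for 2 h at 24 °C. Detection was by chemiluminescence, with bands quantified relative to actin.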

[2] = biological target: T1, TAK1 (Homo sapiens, UniProt O43318); experiment: TAK1 ADP-Glo kinase assay; format: biochemical; conditions: for TAK1 kinase inhibition: compound 500 nM
T1 sequence (O43318 1-303 limits assumed): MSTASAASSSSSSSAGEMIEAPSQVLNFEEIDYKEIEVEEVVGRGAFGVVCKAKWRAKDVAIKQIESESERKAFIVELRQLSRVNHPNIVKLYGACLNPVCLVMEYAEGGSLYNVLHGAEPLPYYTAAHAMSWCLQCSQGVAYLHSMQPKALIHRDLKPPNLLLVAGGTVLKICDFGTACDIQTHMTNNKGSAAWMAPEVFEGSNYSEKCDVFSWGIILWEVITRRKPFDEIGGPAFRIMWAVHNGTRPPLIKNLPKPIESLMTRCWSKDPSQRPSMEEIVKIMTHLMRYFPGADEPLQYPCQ
In short: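 Tiered TAK1 screen using the ADP-Glo kinase assay. Test compounds were first tested at 500 nM. Those exceeding 50% enzyme inhibition were retested at 100 nM, then at 20 nM. Values are means of triplicates with SD.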

[3] = system: kinase anti-targets; experiment: KinomeScan profiling, kinase anti-targets; format: binding; conditions: Eurofins KinomeScan; KIT, ZAP70, JAK2, RET, KDR, PDGFR, FGFR, EGFR, BRAF, AKT, AURKA or B
[4] = biological target: PKAC alpha (Homo sapiens, UniProt P17612); experiment: KinomeScan PKAC alpha; format: binding; conditions: in words
[5] = system: MPC-11 cells; experiment: Cell viability assay; format: cell-based, murine; conditions: compound 200 nM
In short: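 MPC-11 cells were grown in DMEM with 10% FBS at 37 °C under 5% CO2 and kept below 10 passages. Cells were seeded at 4–5 × 10^3 per well, left 24 h, then exposed to test compound (screened at 1 and 0.2 μM) for 72 h. CellTiter-Blue was added for 3 h and fluorescence read at 560/590 nm. Runs were in triplicate, normalised to DMSO-treated cells.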

Row | TAK1 kinase inhibition [2] | SMILES | further results
1 |  | Cc1n[nH]c2ccc(-c3cnc4ccc(N5C[C@@H](C)O[C@@H](C)C5)nn34)cc12 [Compound 3, (2S,6R)-2,6-Dimethyl-4-(3-(3-methyl-1H-indazol-5-yl)imidazo[1,2-b]pyridazin-6-yl)morpholine] | levels of phosphorylated TAK1 (S412) compared to DMSO control [1]: successful in reducing levels of phosphorylated TAK1 (S412)
2 | negligible kinase inhibition | C[C@@H]1CN(c2ccc3ncc(-c4ccccc4)n3n2)C[C@H](C)O1 [Compound 5, (2S,6R)-2,6-Dimethyl-4-(3-phenylimidazo[1,2-b]pyridazin-6-yl)morpholine] | 
3 | moderate kinase inhibition | C[C@@H]1CN(c2ccc3ncc(-c4ccc(C#N)cc4)n3n2)C[C@H](C)O1 [Compound 6, 4-(6-((2S,6R)-2,6-Dimethylmorpholino)imidazo[1,2-b]pyridazin-3-yl)benzonitrile] | 
4 | moderate kinase inhibition | C[C@@H]1CN(c2ccc3ncc(-c4ccc(C(F)(F)F)cc4)n3n2)C[C@H](C)O1 [Compound 7, (2S,6R)-2,6-Dimethyl-4-(3-(4-(trifluoromethyl)phenyl)imidazo[1,2-b]pyridazin-6-yl)morpholine] | 
5 | moderate kinase inhibition | C[C@@H]1CN(c2ccc3ncc(-c4cccc(S(C)(=O)=O)c4)n3n2)C[C@H](C)O1 [Compound 8, (2S,6R)-2,6-Dimethyl-4-(3-(3-(methylsulfonyl)phenyl)imidazo[1,2-b]pyridazin-6-yl)morpholine] | 
6 | moderate kinase inhibition | C[C@@H]1CN(c2ccc3ncc(-c4ccc(F)cc4)n3n2)C[C@H](C)O1 [Compound 9, (2S,6R)-4-(3-(4-Fluorophenyl)imidazo[1,2-b]pyridazin-6-yl)-2,6-dimethylmorpholine] | 
7 | negligible kinase inhibition | C[C@@H]1CN(c2ccc3ncc(-c4ccc(OC(F)(F)F)cc4)n3n2)C[C@H](C)O1 [Compound 11, (2S,6R)-2,6-Dimethyl-4-(3-(4-(trifluoromethoxy)phenyl)imidazo[1,2-b]pyridazin-6-yl)morpholine] | 
8 |  | C[C@@H]1CN(c2ccc3ncc(-c4ccc(C(N)=O)cc4)n3n2)C[C@H](C)O1 [Compound 12, 4-(6-((2S,6R)-2,6-Dimethylmorpholino)imidazo[1,2-b]pyridazin-3-yl)benzamide] | inhibition of TAK1 ([2]; compound 100 nM): decrease in TAK1 kinase inhibition compared to the previous screening
9 | moderate kinase inhibition | CNC(=O)c1ccc(-c2cnc3ccc(N4C[C@@H](C)O[C@@H](C)C4)nn23)cc1 [Compound 13, 4-(6-((2S,6R)-2,6-dimethylmorpholino)imidazo[1,2-b]pyridazin-3-yl)-N-methylbenzamide] | 
10 | moderate kinase inhibition | C[C@@H]1CN(c2ccc3ncc(-c4ccc(CC#N)cc4)n3n2)C[C@H](C)O1 [Compound 14, 2-(4-(6-((2S,6R)-2,6-Dimethylmorpholino)imidazo[1,2-b]pyridazin-3-yl)phenyl)acetonitrile] | 
11 | moderate kinase inhibition | C[C@@H]1CN(c2ccc3ncc(-c4ccc(F)c(C#N)c4)n3n2)C[C@H](C)O1 [Compound 16, 5-(6-((2S,6R)-2,6-Dimethylmorpholino)imidazo[1,2-b]pyridazin-3-yl)-2-fluorobenzonitrile] | 
12 | moderate kinase inhibition | C[C@@H]1CN(c2ccc3ncc(-c4ccncc4)n3n2)C[C@H](C)O1 [Compound 17, (2S,6R)-2,6-Dimethyl-4-(3-(pyridin-4-yl)imidazo[1,2-b]pyridazin-6-yl)morpholine] | 
13 | negligible kinase inhibition | C[C@@H]1CN(c2ccc3ncc(-c4cccnc4)n3n2)C[C@H](C)O1 [Compound 18, (2S,6R)-2,6-Dimethyl-4-(3-(pyridin-3-yl)imidazo[1,2-b]pyridazin-6-yl)morpholine] | 
14 | negligible kinase inhibition | C[C@@H]1CN(c2ccc3ncc(-c4cccc(C#N)c4)n3n2)C[C@H](C)O1 [Compound 19, 3-(6-((2S,6R)-2,6-Dimethylmorpholino)imidazo[1,2-b]pyridazin-3-yl)benzonitrile] | 
15 |  | C[C@@H]1CN(c2ccc3ncc(-c4ccc5cn[nH]c5c4)n3n2)C[C@H](C)O1 [Compound 21, (2S,6R)-4-(3-(1H-Indazol-6-yl)imidazo[1,2-b]pyridazin-6-yl)-2,6-dimethylmorpholine] | inhibition at 0.5 µM ([2]; read-out: TAK1 kinase inhibition, compound 500 nM): < 50%
16 |  | C[C@@H]1CN(c2ccc3ncc(-c4ccc5[nH]nc(C6CC6)c5c4)n3n2)C[C@H](C)O1 [Compound 26, (2S,6R)-4-(3-(3-Cyclopropyl-1H-indazol-5-yl)imidazo[1,2-b]pyridazin-6-yl)-2,6-dimethylmorpholine] | inhibition of kinase anti-targets [3]: minimal inhibition; affinity for PKAC alpha [4]: low affinity; levels of phosphorylated TAK1 (S412) compared to DMSO control [1]: successful in reducing levels of phosphorylated TAK1 (S412)
17 |  | Cc1n[nH]c2ccc(-c3cnc4ccc(N5CCO[C@@H](C)C5)nn34)cc12 [Compound 33, (S)-2-Methyl-4-(3-(3-methyl-1H-indazol-5-yl)imidazo[1,2-b]pyridazin-6-yl)morpholine] | inhibition of MPC-11 [5]: inactive
18 |  | CCCn1/c(=N/C(=O)c2cccc(C(N)=O)c2)[nH]c2ccccc21 [Takinib, reference compound] | levels of phosphorylated TAK1 (S412) compared to DMSO control [1]: did not show a significant difference
